Measured values published in ChEMBL document CHEMBL2390903, “Anti-tubercular agents. Part 7: a new class of diarylpyrrole-oxazolidinone conjugates as antimycobacterial agents” (Eur J Med Chem, 2013).
pIC50: −log10 of the molar value. In brackets after ≈: the same amount, converted by molar mass.

Assays:
[1] = system: Pseudomonas aeruginosa; test: Antibacterial activity against Pseudomonas aeruginosa MTCC 2453 assessed as growth inhibition after 24 hrs by agar dilution method; format: functional; details: MTCC 2453, 24 h
[2] = system: Bacillus subtilis; test: Antibacterial activity against Bacillus subtilis MTCC 121 assessed as growth inhibition after 24 hrs by agar dilution method; format: functional; details: MTCC 121, 24 h
[3] = system: Escherichia coli; test: Antibacterial activity against Escherichia coli MTCC 739 assessed as growth inhibition after 24 hrs by agar dilution method; format: functional; details: MTCC 739, 24 h
[4] = system: Micrococcus luteus; test: Antibacterial activity against Micrococcus luteus MTCC 2470 assessed as growth inhibition after 24 hrs by agar dilution method; format: functional; details: MTCC 2470, 24 h
[5] = system: Staphylococcus; test: Antibacterial activity against 16-membered ring macrolide- lincosamide-streptogramin B-resistant Staphylococcus MTCC 2940 assessed as growth inhibition after 24 hrs by agar dilution method; format: functional; details: MTCC 2940, 24 h
[6] = system: Staphylococcus aureus; test: Antibacterial activity against Staphylococcus aureus MTCC 96 assessed as growth inhibition after 24 hrs by agar dilution method; format: functional; details: MTCC 96, 24 h
[7] = Cytotoxicity against mouse J744 cells assessed as growth inhibition after 24 hrs by MTT assay; format: cell-based; details: J744, 24 h
How it was run: (§1)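 Mouse J-774 macrophages exposed to test material (40) in RPMI with 10% FCS for 24 h at 37 °C under CO2. MTT then added with a further 3 h incubation. Formazan absorbance read at […]. Percent cytotoxicity calculated relative to untreated cells.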

[8] = Selectivity index, ratio of IC50 for mouse J744 cells to MIC for Mycobacterium tuberculosis H37Rv; format: functional
[9] = Cytotoxicity against mouse J744 cells assessed as growth inhibition at 40 ug/mL after 24 hrs by MTT assay relative to control; format: cell-based; details: read-out: GI; how it was run: as §1
[10] = system: Mycobacterium tuberculosis; test: Antitubercular activity against Mycobacterium tuberculosis XDR-1 assessed as growth inhibition after 2 to 3 weeks by broth microdilution method; format: functional
How it was run: (§2)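 Primary screen of all compounds against H37Rv at a single concentration in triplicate by microplate dilution. Actives then went to MIC determination by broth microdilution against H37Rv, rifampicin-resistant and XDR-1 isolates. Plates incubated 2–3 weeks at 37 °C in a CO2 incubator. MIC read visually as absence of growth turbidity. Rifampicin and linezolid served as reference drugs.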

[11] = system: Mycobacterium tuberculosis; test: Antitubercular activity against Mycobacterium tuberculosis H37Rv assessed as growth inhibition after 2 to 3 weeks by broth microdilution method; format: functional; how it was run: as §2
[12] = system: Bacillus subtilis; test: Antibacterial activity against Bacillus subtilis MTCC 121 assessed as growth inhibition at 20 ug/mL after 24 hrs; format: functional; details: MTCC 121, 24 h, read-out: IZ
[13] = system: Micrococcus luteus; test: Antibacterial activity against Micrococcus luteus MTCC 2470 assessed as growth inhibition at 20 ug/mL after 24 hrs; format: functional; details: MTCC 2470, 24 h, read-out: IZ
[14] = system: Staphylococcus; test: Antibacterial activity against 16-membered ring macrolide- lincosamide-streptogramin B-resistant Staphylococcus MTCC 2940 assessed as growth inhibition at 20 ug/mL after 24 hrs; format: functional; details: MTCC 2940, 24 h, read-out: IZ
[15] = system: Staphylococcus aureus; test: Antibacterial activity against Staphylococcus aureus MTCC 96 assessed as growth inhibition at 20 ug/mL after 24 hrs; format: functional; details: MTCC 96, 24 h, read-out: IZ

| SMILES | MIC [1] | MIC [2] | MIC [3] | MIC [4] | MIC [5] | MIC [6] | pIC50 [7] | Selectivity Index [8] | inhibition at 24 h, 40 ug/mL [9] | MIC [10] | MIC [11] | zone of inhibition at 20 µg/mL [12] | zone of inhibition at 20 µg/mL [13] | zone of inhibition at 20 µg/mL [14] | zone of inhibition at 20 µg/mL [15] |
| --- | --- | --- | --- | --- | --- | --- | --- | --- | --- | --- | --- | --- | --- | --- | --- |
| Cc1c(CN2CCN(c3ccc(N4C[C@H](Cn5cc(-c6ccccn6)nn5)OC4=O)cc3F)CC2)cc(-c2ccc(Cl)c(F)c2)n1-c1ccc(OC(F)(F)F)cc1 | > 40 µg/mL | 16 µg/mL (≈ 19.9 µM) | > 40 µg/mL | 8 µg/mL (≈ 9.94 µM) | 9 µg/mL (≈ 11.2 µM) | > 30 µg/mL | < 4.40 | >10 | 37.7% | > 16 µg/mL | 4 µg/mL (≈ 4.97 µM) |  |  |  |  |
| Cc1c(CN2CCN(c3ccc(N4C[C@H](Cn5cc(-c6ccccn6)nn5)OC4=O)cc3F)CC2)cc(-c2ccc(F)cc2F)n1-c1cc(F)ccc1Br |  |  |  |  |  |  | < 4.40 | >10 | 43.9% |  |  |  |  |  |  |
| Cc1c(CN2CCN(c3ccc(N4C[C@H](Cn5cc(-c6ccccc6)nn5)OC4=O)cc3F)CC2)cc(-c2cccc(Cl)c2)n1-c1ccccc1F | > 40 µg/mL | > 40 µg/mL | > 40 µg/mL | 8 µg/mL (≈ 11.1 µM) | 10 µg/mL (≈ 13.9 µM) | > 40 µg/mL |  |  |  | > 16 µg/mL | > 16 µg/mL |  |  |  |  |
| Cc1ccccc1-c1cc(CN2CCN(c3ccc(N4C[C@H](Cn5cc(-c6cncn6C)nn5)OC4=O)cc3F)CC2)c(C)n1-c1ccc(F)c(F)c1 | > 40 µg/mL | > 30 µg/mL | > 40 µg/mL | 10 µg/mL (≈ 13.9 µM) | > 30 µg/mL | 10 µg/mL (≈ 13.9 µM) |  |  |  | > 16 µg/mL | > 6.25 µg/mL |  |  |  |  |
| CC(=O)NC[C@H]1CN(c2ccc(N3CCN(Cc4cc(-c5ccc(F)cc5F)n(-c5cc(F)ccc5Br)c4C)CC3)c(F)c2)C(=O)O1 | > 40 µg/mL | 2.5 µg/mL (≈ 3.5 µM) | > 40 µg/mL | 5 µg/mL (≈ 7 µM) | 5 µg/mL (≈ 7 µM) | 3 µg/mL (≈ 4.2 µM) |  |  |  | > 16 µg/mL | 8 µg/mL (≈ 11.2 µM) | 14 mm | 19 mm | 18 mm | 20 mm |
| CO[C@H]1/C=C/O[C@@]2(C)Oc3c(C)c(O)c4c(O)c(c(/C=N/N5CCN(C)CC5)c(O)c4c3C2=O)NC(=O)/C(C)=C\C=C\[C@H](C)[C@H](O)[C@@H](C)[C@@H](O)[C@@H](C)[C@H](OC(C)=O)[C@@H]1C [RIFAMPIN] |  |  |  |  |  |  |  |  |  | 2 µg/mL (≈ 2.43 µM) | 0.2 µg/mL (≈ 0.243 µM) |  |  |  |  |
| Cc1ccccc1-c1cc(CN2CCN(c3ccc(N4C[C@H](Cn5cc(-c6cncn6C)nn5)OC4=O)cc3F)CC2)c(C)n1-c1ccc(F)cc1 | > 40 µg/mL | > 30 µg/mL | > 40 µg/mL | > 30 µg/mL | > 30 µg/mL | 10 µg/mL (≈ 14.2 µM) | < 4.40 | >10 | 49.3% | 8 µg/mL (≈ 11.4 µM) | 2 µg/mL (≈ 2.84 µM) |  |  |  |  |
| CC(=O)NC[C@H]1CN(c2ccc(N3CCN(Cc4cc(-c5cccc(Cl)c5)n(-c5ccccc5F)c4C)CC3)c(F)c2)C(=O)O1 | > 40 µg/mL | 1.5 µg/mL (≈ 2.37 µM) | > 40 µg/mL | 1.5 µg/mL (≈ 2.37 µM) | 2 µg/mL (≈ 3.15 µM) | 0.5 µg/mL (≈ 0.788 µM) |  |  |  | > 16 µg/mL | 8 µg/mL (≈ 12.6 µM) | 18 mm | 27 mm | 23 mm | 18 mm |
| Cc1c(CN2CCN(c3ccc(N4C[C@H](Cn5cc(-c6cncn6C)nn5)OC4=O)cc3F)CC2)cc(-c2ccc(F)cc2F)n1-c1ccc(F)cc1 | > 40 µg/mL | > 30 µg/mL | > 40 µg/mL | > 30 µg/mL | > 30 µg/mL | 16 µg/mL (≈ 22 µM) |  |  |  | 16 µg/mL (≈ 22 µM) | > 6.25 µg/mL |  |  |  |  |
| Cc1cccc(-c2cn(C[C@H]3CN(c4ccc(N5CCN(Cc6cc(-c7ccccc7C)n(-c7ccc(F)cc7)c6C)CC5)c(F)c4)C(=O)O3)nn2)c1 | > 40 µg/mL | 9 µg/mL (≈ 12.6 µM) | > 40 µg/mL | > 40 µg/mL | > 40 µg/mL | > 40 µg/mL |  |  |  | > 16 µg/mL | > 16 µg/mL |  |  |  |  |
| Cc1ccccc1-c1cc(CN2CCN(c3ccc(N4C[C@H](Cn5cc(-c6ccccn6)nn5)OC4=O)cc3F)CC2)c(C)n1-c1ccc(F)c(F)c1 | > 40 µg/mL | 12 µg/mL (≈ 16.7 µM) | > 40 µg/mL | > 30 µg/mL | 5 µg/mL (≈ 6.96 µM) | > 30 µg/mL | < 4.40 | >10 | 40% | 16 µg/mL (≈ 22.3 µM) | 4 µg/mL (≈ 5.56 µM) |  |  |  |  |
| Cc1c(CN2CCN(c3ccc(N4C[C@H](Cn5cc(-c6ccccc6)nn5)OC4=O)cc3F)CC2)cc(-c2ccc(Cl)c(F)c2)n1-c1ccc(OC(F)(F)F)cc1 | > 40 µg/mL | > 40 µg/mL | > 40 µg/mL | 8 µg/mL (≈ 9.95 µM) | > 40 µg/mL | > 40 µg/mL |  |  |  | > 16 µg/mL | > 16 µg/mL |  |  |  |  |
| CC(=O)NC[C@H]1CN(c2ccc(N3CCN(Cc4cc(-c5ccccc5C)n(-c5ccc(F)cc5)c4C)CC3)c(F)c2)C(=O)O1 | > 40 µg/mL | 3 µg/mL (≈ 4.89 µM) | > 40 µg/mL | 1.5 µg/mL (≈ 2.44 µM) | 5 µg/mL (≈ 8.15 µM) | 1.5 µg/mL (≈ 2.44 µM) |  |  |  |  |  |  |  |  |  |
| Cc1c(CN2CCN(c3ccc(N4C[C@H](Cn5cc(-c6cncn6C)nn5)OC4=O)cc3F)CC2)cc(-c2ccc(C(C)C)cc2)n1-c1ccc(F)cc1F | > 40 µg/mL | > 30 µg/mL | > 40 µg/mL | > 30 µg/mL | > 30 µg/mL | 8 µg/mL (≈ 10.7 µM) | < 4.40 | >10 | 44.7% | 4 µg/mL (≈ 5.33 µM) | 4 µg/mL (≈ 5.33 µM) |  |  |  |  |
| Cc1c(CN2CCN(c3ccc(N4C[C@H](Cn5cc(-c6ccccc6)nn5)OC4=O)cc3F)CC2)cc(-c2ccc(F)cc2F)n1-c1cc(F)ccc1Br |  |  |  |  |  |  |  |  |  | > 16 µg/mL | > 16 µg/mL |  |  |  |  |
| Cc1ccc(-c2cc(CN3CCN(c4ccc(N5C[C@H](Cn6cc(-c7ccccn7)nn6)OC5=O)cc4F)CC3)c(C)n2-c2ccc(Cl)c(Cl)c2)cc1 | > 40 µg/mL | 1 µg/mL (≈ 1.33 µM) | > 40 µg/mL | 2.5 µg/mL (≈ 3.33 µM) | > 40 µg/mL | 8 µg/mL (≈ 10.6 µM) |  |  |  | 16 µg/mL (≈ 21.3 µM) | 4 µg/mL (≈ 5.32 µM) |  |  |  |  |
| Cc1ccc(-c2cc(CN3CCN(c4ccc(N5C[C@H](Cn6cc(-c7ccccc7)nn6)OC5=O)cc4F)CC3)c(C)n2-c2ccc(Cl)c(Cl)c2)cc1 | > 40 µg/mL | 2.5 µg/mL (≈ 3.33 µM) | > 40 µg/mL | 0.5 µg/mL (≈ 0.666 µM) | 9 µg/mL (≈ 12 µM) | 8 µg/mL (≈ 10.7 µM) |  |  |  | > 16 µg/mL | > 16 µg/mL | 14 mm | 17 mm | 19 mm | 21 mm |
